Results of several laboratories.
Each line is one published result; the experiments were not run side by side.
FLT3 D835H: Receptor-type tyrosine-protein kinase FLT3 (FLT3, Homo sapiens, UniProt P36888, D835H)
FLT3: Receptor-type tyrosine-protein kinase FLT3 (FLT3, Homo sapiens, UniProt P36888)
FLT3 D835V/ITD: Receptor-type tyrosine-protein kinase FLT3 (FLT3, Homo sapiens, UniProt P36888, D835V/ITD)
FLT3 D835Y: Receptor-type tyrosine-protein kinase FLT3 (FLT3, Homo sapiens, UniProt P36888, D835Y)
FLT3 K663Q: Receptor-type tyrosine-protein kinase FLT3 (FLT3, Homo sapiens, UniProt P36888, K663Q)

`CN(C)c1ncc(F)c(-c2cnn3ncccc23)n1` has a remaining binding of 86% (FLT3 D835H; binding; 1 µM).
`CC(C)(C)c1nc2c(s1)c1nc(N)ncc1c1ccc(NS(=O)(=O)c3c(F)cccc3F)c(F)c12` gave a remaining activity of 104% (FLT3; enzyme activity; inhibitor; radiometric; 1 µM).
`CN(C)CC#Cc1ccc(OCCCc2sc(N3CCc4cccc(C(=O)Nc5nc6ccccc6s5)c4C3)nc2C(=O)O)c(F)c1` gave a remaining binding of 100% (FLT3 D835V/ITD; cell-free assay; competition with immobilised ligand; 1 µM).
With `O=C(NCCCN1CCOCC1)c1ccc(Nc2ncc(Cl)c(-c3ccc(Cl)s3)n2)cc1` the remaining binding was 1.3% (Receptor-type tyrosine-protein kinase FLT3 (FLT3, Homo sapiens, UniProt P36888, D835V); binding; competition with immobilised ligand; 1 µM).
`C[C@@H]1CCN(c2nccc(-c3cnn4ncccc34)n2)C1` gave a remaining binding of 100% (FLT3 D835H; binding; 1 µM).
The remaining activity of `COc1cc(Cl)c(C(=O)N[C@@H](CN[C@H]2CC[C@@H](N)CC2)Cc2ccc(C#N)cc2)cc1-c1ccc(CN[C@H](C)c2ccc(C)cc2)o1` is reported as 103% (FLT3; enzyme activity; inhibitor; 1 µM).
For `COc1ccc2cc(OCC3(C(=O)O)CN(C(=O)c4ccc(F)cc4)C3)ccc2c1`, the remaining binding was 97% (FLT3; cell-free assay; competition with immobilised ligand; 1 µM).
The remaining binding of `O=C(c1ccc(Nc2ncc(Cl)c(-c3cc4ccccc4s3)n2)cc1)N1CCC(N2CCCC2)CC1` is reported as 6.2% (Receptor-type tyrosine-protein kinase FLT3 (FLT3, Homo sapiens, UniProt P36888, ITD); binding; competition with immobilised ligand; 1 µM).
With `CNC(=O)c1cc(Oc2ccc(NC(=O)Nc3ccc(Cl)c(C(F)(F)F)c3)cc2)ccn1` the remaining signal was 9.22% (FLT3; cell-free assay; 0.5 µM).
The remaining binding of `CC1CCCN1c1nccc(-c2cnn3ncccc23)n1` (stereo not drawn) is reported as 90% (FLT3 D835H; binding; 1 µM).
`CCCOc1ccc(OC)c(F)c1C(=O)c1ccc(C(=O)N[C@@H]2CNC[C@H]2NC(=O)c2ccc3[nH]ncc3c2)cc1` gave a remaining activity of 12% (FLT3 D835Y; enzyme activity; inhibitor; 10 µM).
With `Cc1ccc(Nc2nccc(N(C)c3ccc4c(C)n(C)nc4c3)n2)cc1S(N)(=O)=O` the remaining activity was 40.7% (FLT3; enzyme activity; inhibitor; 0.5 µM).
With `N[C@@H]1CCN(c2nccc(-c3cnn4ncccc34)n2)C1` the remaining binding was 100% (FLT3 D835H; binding; 1 µM).
The remaining binding of `CN(c1ccnc(CNc2nc(Nc3ccc4c(c3)CC(=O)N4)ncc2C(F)(F)F)n1)S(C)(=O)=O` is reported as 16% (FLT3 K663Q; cell-free assay; competition with immobilised ligand; 1 µM).
For `CN(c1nccc(-c2cnn3ncccc23)n1)C1CC1`, the remaining binding was 65% (FLT3; binding; 1 µM).
With `Cn1nc(C(F)(F)F)cc1-c1cnc(N2CCc3cc(S(=O)(=O)Nc4c(F)cc(Cl)cc4F)cc(N4CCCC4=O)c32)nc1` the remaining binding was 94% (Receptor-type tyrosine-protein kinase FLT3 (FLT3, Homo sapiens, UniProt P36888, N841I); cell-free assay; competition with immobilised ligand; 1 µM).
With `O=C(c1ccc(Nc2ncc(Cl)c(-c3ccc(Cl)s3)n2)cc1)N1CCC(N2CCCC2)CC1` the remaining binding was 1.3% (FLT3 K663Q; binding; competition with immobilised ligand; 1 µM).
`CC(C)CC(=O)N1CCc2nc(-c3ccc(Br)cc3)nc(N(C)Cc3ccccc3)c2C1` gave a remaining binding of 100% (FLT3 D835Y; cell-free assay; competition with immobilised ligand; 0.1 µM).
With `CN(C)c1nccc(-c2cnc3ncccn23)n1` the remaining binding was 61% (Receptor-type tyrosine-protein kinase FLT3 (FLT3, Homo sapiens, UniProt P36888, R834Q); binding; 1 µM).
The remaining binding of `CC(=O)C1=C(C)N(c2cccc(C(F)(F)F)c2)C(=O)N[C@@H]1c1ccc(C#N)nc1` is reported as 100% (FLT3 D835V/ITD; cell-free assay; competition with immobilised ligand; 1 µM).
`Cc1ccc(NC(=O)c2ccc(C)c(C(F)(F)F)c2)cc1C#Cc1nn(C2CCC(O)CC2)c2ncnc(N)c12` (stereo not drawn) gave a remaining activity of 118% (FLT3 D835Y; enzyme activity; inhibitor; 10 µM).
